Assay results taken from ChEMBL document CHEMBL4011654, “Mitochondria-Targeted Lupane Triterpenoid Derivatives and Their Selective Apoptosis-Inducing Anticancer Mechanisms” (J Med Chem, 2017).
pIC50: −log10 of the molar value. Activity calls are given as the source filed them. No cut-off for these calls is given here.

Legend:
K562 [1] = experiment: Induction of apoptosis in human K562 cells assessed as viable cells at 0.8 uM after 48 hrs by Annexin V-FITC/propidium iodide-staining based flow cytometric analysis (reference value: 95.75 to 96.56%); format: functional; settings: K562, 48 h, read-out: Activity
Outline: (§1)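 K562 seeded at 4 × 10^5 cells/well, 12 h, then exposed 48 h. Cells washed in ice-cold PBS, suspended in binding buffer, stained with annexin V-FITC and PI for 15 min at room temperature in the dark, and read by flow cytometry within 1 h. Cells counted as early/late apoptotic as % of total; n = 3.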

K562 [2] = experiment: Induction of apoptosis in human K562 cells assessed as viable cells at 1.2 uM after 48 hrs by Annexin V-FITC/propidium iodide-staining based flow cytometric analysis (reference value: 95.75 to 96.56%); format: functional; settings: K562, 48 h, read-out: Activity; outline: as §1
K562 [3] = experiment: Induction of apoptosis in human K562 cells assessed as late apoptotic cells at 0.4 uM after 48 hrs by Annexin V-FITC/propidium iodide-staining based flow cytometric analysis (reference value: 2.25 to 2.67%); format: functional; outline: as §1
K562 [4] = experiment: Induction of apoptosis in human K562 cells assessed as early apoptotic cells at 0.8 uM after 48 hrs by Annexin V-FITC/propidium iodide-staining based flow cytometric analysis (reference value: 0.92 to 1.45%); format: functional; outline: as §1
K562 [5] = experiment: Decrease in mitochondrial membrane potential in human K562 cells after 48 hrs by JC-1 staining based flow cytometry; format: functional, cell-based
Outline: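 K562 seeded at 4 × 10^5 cells/well, after 12 h treated 48 h. Cells washed in ice-cold PBS, loaded with JC-1 ([…]) at 37 °C for 15 min, rinsed, and analysed by flow cytometry (% cells with red aggregates) and fluorescence microscopy (red aggregates vs green monomers).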

[6] = Drug uptake in mitochondria of human K562 cells at 10 uM after 4 hrs by RP-HPLC analysis relative to betulin; format: ADME
Outline: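 K562 exposed to 10 μM compound or betulin for 4 h, washed, mitochondria isolated by kit, pellet extracted twice with dichloromethane/methanol (2:1). Residue assayed by RP-HPLC on C18: betulin in 100% acetonitrile, detection 220 nm; conjugate in 80% acetonitrile with 0.1% formic acid, detection 267 nm. Amounts normalised to protein; n = 3.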

K562 [7] = experiment: Induction of apoptosis in human K562 cells assessed as early apoptotic cells at 1.2 uM after 48 hrs by Annexin V-FITC/propidium iodide-staining based flow cytometric analysis (reference value: 0.92 to 1.45%); format: functional; outline: as §1
A549 = experiment: Cytotoxicity against human A549 cells assessed as cell growth inhibition after 48 hrs by MTT assay; format: functional, cell-based; settings: A549, 48 h
Outline: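 Adherent cells seeded at 5000/well, left 16−24 h, then exposed 48 h at 37 °C, 5% CO2 in RPMI with 10% FBS. Medium refreshed, MTT added for 4 h at 37 °C, medium removed, formazan dissolved in DMSO, OD570 read. IC50 taken as concentration inhibiting growth by 50%; triplicate.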

K562 [8] = experiment: Induction of apoptosis in human K562 cells assessed as necrotic cells at 0.8 uM after 48 hrs by Annexin V-FITC/propidium iodide-staining based flow cytometric analysis (reference value: 0.13 to 0.27%); format: functional; outline: as §1
K562 [9] = experiment: Cytotoxicity against human K562 cells assessed as cell growth inhibition after 48 hrs by MTT assay; format: functional, cell-based; settings: K562, 48 h
Outline: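 Suspension cells seeded at 5000/well (HL-60 in IMDM, K562 in RPMI, both with 10% FBS) and treated. MTT then added for 4 h at 37 °C; plates centrifuged at 3000 rpm for 30 min, medium removed, DMSO added, OD570 read. IC50 taken as concentration giving 50% growth inhibition; triplicate.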

K562 [10] = experiment: Induction of apoptosis in human K562 cells assessed as necrotic cells at 1.2 uM after 48 hrs by Annexin V-FITC/propidium iodide-staining based flow cytometric analysis (reference value: 0.13 to 0.27%); format: functional; outline: as §1
K562 [11] = experiment: Induction of apoptosis in human K562 cells assessed as upregulation of cleaved PARP up to 4 uM after 48 hrs by Western blot analysis; format: functional, cell-based
K562 [12] = experiment: Induction of apoptosis in human K562 cells assessed as caspase-9 activation at 4 uM after 48 hrs by Western blot analysis relative to control; format: functional
Outline: (§2)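 K562 treated 48 h, then lysed on ice for 30 min; cytosolic and mitochondrial fractions isolated by kit where needed, protein measured by BCA. 60 μg/lane run on SDS-PAGE, transferred to PVDF, blocked in 5% milk/TBST for 4 h. Probed for cytochrome c, caspase-9, caspase-3 (total/cleaved), PARP; alkaline phosphatase secondary.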

K562 [13] = experiment: Induction of apoptosis in human K562 cells assessed as caspase-3 activation at 4 uM after 48 hrs by Western blot analysis relative to control; format: functional; outline: as §2

C=C(C)[C@@H]1CC[C@]2(COC(=O)CCCC[P+](c3ccccc3)(c3ccccc3)c3ccccc3)CC[C@]3(C)[C@H](CC[C@@H]4[C@@]5(C)CC[C@H](O)C(C)(C)[C@@H]5CC[C@]43C)[C@@H]12.[Br-]
viability at 0.8 µM (K562 [1]): 63.2%
viability at 1.2 µM (K562 [2]): 45.3%
Activity (K562 [3]): 4.67%
Activity (K562 [4]): 12.51%
Activity (K562 [5]): Dose-dependent effect
fold change (FC) [6]: 3.4
Activity (K562 [7]): 12.03%
pIC50 (A549): 6.21
Activity (K562 [8]): 3.7%
pIC50 (K562 [9]): 6.24
Activity (K562 [10]): 4.41%
Activity (K562 [11]): Active
fold change (FC) (K562 [12]): 1.5
fold change (FC) (K562 [13]): 2.1
